Source: ChEMBL document CHEMBL4732044, “Discovery of a promising agent IQZ23 for the treatment of obesity and related metabolic disorders” (Eur J Med Chem, 2020)
Activity calls are given as the source filed them. The rule behind the calls is not given here.

Tests used:
Mus musculus = experiment: Antiobesity activity in high fat diet-induced obese C57BL/6J mouse model assessed as decrease in body weight at 50 mg/kg, ip administered for every other days for 5 weeks; type: functional; design: scale not given: the % may be the effect or the level left
3T3-L1 [1] = experiment: Inhibition of mouse 3T3-L1 cells adipocyte differentiation assessed as reduction in adipogenic cocktail-induced C/EBPalpha protein expression after 24 hrs by Western blot analysis; type: functional, cell-based
How it was run: (§1)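 3T3-L1 preadipocytes were exposed to adipogenic cocktail with compound (0.3 or 1 µM) and harvested on day 1. Lysates were resolved by SDS-PAGE, immunoblotted (primary antibody overnight at 4 °C, HRP secondary) and quantified by densitometry normalized to actin.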

3T3-L1 [2] = experiment: Activation of AMPK pathway in adipogenic cocktail-induced mouse 3T3-L1 cells assessed as increase in phosphorylation AMPKalpha at Thr172 residue after 24 hrs by Western blot analysis; type: cell-based; conditions: filed as activator
How it was run: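 Confluent 3T3-L1 pre-adipocytes exposed to adipogenic cocktail for 24 h with or without compound (0, 0.01, 0.1, 1 µM); DMSO vehicle. Lysates analysed by SDS-PAGE/Western blot for pAMPKα (Thr-172), normalized to actin, Ctrl set as 1. N = 4 independent experiments.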

3T3-L1 [3] = experiment: Inhibition of mouse 3T3-L1 cells adipocyte differentiation assessed as reduction in adipogenic cocktail-induced FAS protein expression after 6 days by Western blot analysis; type: functional, cell-based; conditions: time 6.0 day
How it was run: (§2)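 3T3-L1 preadipocytes were differentiated with cocktail for 3 days, then insulin medium for 3 days, with compound (0.3 or 1 µM) present throughout. Cells were harvested on day 6 and proteins measured by Western blot, with densitometry normalized to actin.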

3T3-L1 [4] = experiment: Lipid lowering activity in mouse 3T3-L1 cells assessed as reduction in adipogenic cocktail-induced triglyceride levels […] incubated for 6 days by GPO-POD assay relative to control; type: functional; design: scale not given: the % may be the effect or the level left; conditions: time 6 day
3T3-L1 [5] = experiment: Inhibition of mouse 3T3-L1 cells adipocyte differentiation assessed as reduction in adipogenic cocktail-induced C/EBPdelta mRNA expression at 1 mM after 24 hrs by RT-qPCR analysis; type: functional, cell-based
How it was run: (§3)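 Confluent 3T3-L1 preadipocytes received differentiation cocktail (0.5 mM IBMX, 100 ng/mL dexamethasone, 2 µg/mL insulin) with compound (0.01–1 µM; metformin 1 mM) for 24 h. mRNA was measured by SYBR Green RT-qPCR (30 cycles), normalized to β-actin, with the differentiated control set to 1. N = 4 independent experiments.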

C2C12 [6] = experiment: Activation of AMPK pathway in mouse C2C12 cells assessed as increase in glucose uptake at 1 mM after 6 hrs by 2-NBDG/Hoechst 33342 staining based Confocal microscopic method; type: cell-based; conditions: filed as activator
How it was run: (§4)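 C2C12 myoblasts kept in DMEM with 10% FBS and 1% penicillin/streptomycin at 37 °C under 5% CO2.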

C2C12 [7] = experiment: Activation of AMPK pathway in mouse C2C12 cells assessed as increase in glucose uptake at 1 mM after 6 hrs in presence of insulin by 2-NBDG/Hoechst 33342 staining based Confocal microscopic method; type: cell-based; conditions: filed as activator; how it was run: as §4
3T3-L1 [8] = experiment: Inhibition of mouse 3T3-L1 cells adipocyte differentiation assessed as reduction in adipogenic cocktail-induced C/EBPalpha mRNA expression at 1 mM after 24 hrs by RT-qPCR analysis; type: functional, cell-based; how it was run: as §3
3T3-L1 [9] = experiment: Inhibition of mouse 3T3-L1 cells adipocyte differentiation assessed as reduction in adipogenic cocktail-induced PPARgamma protein expression after 24 hrs by Western blot analysis; type: functional, cell-based; how it was run: as §1
3T3-L1 [10] = experiment: Inhibition of mouse 3T3-L1 cells adipocyte differentiation assessed as reduction in adipogenic cocktail-induced PPARgamma mRNA expression at 1 mM after 24 hrs by RT-qPCR analysis; type: functional, cell-based; how it was run: as §3
3T3-L1 [11] = experiment: Inhibition of mouse 3T3-L1 cells adipocyte differentiation assessed as reduction in adipogenic cocktail-induced C/EBPbeta mRNA expression at 1 mM after 24 hrs by RT-qPCR analysis; type: functional, cell-based; how it was run: as §3
3T3-L1 [12] = experiment: Inhibition of mouse 3T3-L1 cells adipocyte differentiation assessed as reduction in adipogenic cocktail-induced ACC protein expression after 6 days by Western blot analysis; type: functional, cell-based; conditions: time 6.0 day; how it was run: as §2
3T3-L1 [13] = experiment: Inhibition of mouse 3T3-L1 cells adipocyte differentiation assessed as reduction in adipogenic cocktail-induced SREBP-1c protein expression after 24 hrs by Western blot analysis; type: functional, cell-based; how it was run: as §1
3T3-L1 [14] = experiment: Inhibition of mouse 3T3-L1 cells adipocyte differentiation assessed as reduction in adipogenic cocktail-induced SCD1 protein expression after 6 days by Western blot analysis; type: functional, cell-based; conditions: time 6.0 day; how it was run: as §2

Compound | Activity (Mus musculus) [%] | inhibition (3T3-L1 [1]) | Activity (3T3-L1 [2]) | inhibition (3T3-L1 [3]) | Activity (3T3-L1 [4]) [%] | inhibition (3T3-L1 [5]) | Activity (C2C12 [6]) | Activity (C2C12 [7]) | inhibition (3T3-L1 [8]) | inhibition (3T3-L1 [9]) | inhibition (3T3-L1 [10]) | inhibition (3T3-L1 [11]) | inhibition (3T3-L1 [12]) | inhibition (3T3-L1 [13]) | inhibition (3T3-L1 [14])
O=Cc1c(-c2nc3ccccc3c(=O)[nH]2)[nH]c2ccccc12 | 14.6 | – | – | – | – | – | – | – | – | – | – | – | – | – | –
CN(C)C(=N)NC(=N)N [METFORMIN] | – | Active | Active | Active | 60.3 | Active | Active | Active | Active | Active | Active | Active | Active | Active | Active
